Measurements from ChEMBL document CHEMBL1770130, “Design, synthesis, and in vivo characterization of a novel series of tetralin amino imidazoles as γ-secretase inhibitors: discovery of PF-3084014” (Bioorg Med Chem Lett, 2011).
Calls of active or inactive are those of the source. The rule behind the calls is not given here.

How the values were obtained:
[1] = system: human MDR1 (P-gp); assay: Efflux ratio of permeability from basolateral to apical side to apical to basolateral side of MDCK cells expressing human MDR1; assay type: ADME, cell-based, Canis lupus familiaris; conditions: dog
Outline: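 MDCK cells transfected with human P-glycoprotein (MDR1); efflux ratio calculated as B→A over A→B permeability.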

[2] = target: Gamma-secretase; assay: Inhibition of gamma-secretase in human H4 cells expressing APP Swedish mutant assessed as inhibition of amyloid beta (1 to x) production by whole cell assay
[3] = target: Gamma-secretase; assay: Inhibition of gamma-secretase in human HeLa cells assessed as inhibition of amyloid beta (1 to 40) production by DELFIA-based immunoassay; assay type: cell-based
[4] = Ratio of EC50 for gamma secretase-mediated notch processing in C57BL/6 mouse fetal thymic organ cultures to plasma concentration observed at brain ED50 of total beta-amyloid level
Outline: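 FTOC EC50 divided by the plasma concentration at the brain ED50. That plasma concentration was obtained by linear least-squares regression of dose against measured plasma concentration in guinea pigs.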

[5] = Effect on gamma secretase-mediated notch processing in C57BL/6 mouse fetal thymic organ cultures assessed as reduction of B and T-cell populations after 45 mins by FACS analysis
[6] = system: Cavia porcellus; assay: Antialzheimer activity in sc dosed guinea pig assessed as reduction of total amyloid beta level in brain after 3 hrs by DELFIA-based ELISA; assay type: functional
Outline: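 Guinea pigs dosed sc over a range of doses and brain Aβ1-X measured by DELFIA ELISA at 3 h; brain ED50 derived from the dose–response.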

[7] = system: Cavia porcellus; assay: Antialzheimer activity in guinea pig assessed as reduction of total amyloid beta level in plasma at 7 to 32 mg/kg, sc administered 3 doses over 24 hrs measured after 3 hrs last post dose by DELFIA-based ELISA; assay type: functional, organism-based
Outline: (§1)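 Guinea pigs dosed sc at 7 or 32 mg/kg three times over 24 h (0, 12, 24 h). Tissues collected 3 h after the final dose, and Aβ measured by DELFIA ELISA; compared with vehicle by one-way ANOVA and Dunnett's test.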

[8] = system: Cavia porcellus; assay: Antialzheimer activity in guinea pig assessed as reduction of total amyloid beta level in cerebral spinal fluid at 3.2 mg/kg, sc after 3 hrs by DELFIA-based ELISA; assay type: functional; design: scale not given: the % may be the effect or the level left; conditions: route subcutaneous
Outline: (§2)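 Guinea pigs given a single sc dose (3.2–32 mg/kg); brain, CSF and plasma taken at 3 h for the dose–response, or at intervals of 3 to 24 h after 10 mg/kg for the time course. Aβ1-X, Aβ1-40 and Aβ1-42 measured by DELFIA ELISA. Data given as percentage of vehicle; one-way ANOVA with Dunnett's post-hoc versus vehicle, p<0.05.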

[9] = system: Cavia porcellus; assay: Antialzheimer activity in guinea pig assessed as reduction of total amyloid beta level in brain at 10 mg/kg, sc after 24 hrs by DELFIA-based ELISA; assay type: functional, organism-based; design: dose 10 mg/kg
Outline: (§3)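 Guinea pigs dosed once at 10 mg/kg sc, tissues sampled up to 24 h. Aβ1-X in brain, CSF and plasma measured by DELFIA ELISA and expressed as percentage of vehicle; one-way ANOVA with Dunnett's test versus vehicle, p<0.05.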

[10] = Plasma concentration in guinea pig at 3.2 mg/kg, sc; assay type: ADME, organism-based, Cavia porcellus; design: dose 3.2 mg/kg, route subcutaneous; conditions: in vivo
Outline: (§4)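 Guinea pigs given a single 3.2 mg/kg sc dose; drug concentrations in plasma and brain determined at the 3 h sampling point.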

[11] = system: Cavia porcellus; assay: Antialzheimer activity in guinea pig assessed as reduction of total amyloid beta level in brain at 3.2 mg/kg, sc after 3 hrs by DELFIA-based ELISA; assay type: functional; design: scale not given: the % may be the effect or the level left; conditions: route subcutaneous; outline: as §2
[12] = system: Cavia porcellus; assay: Antialzheimer activity in guinea pig assessed as reduction of total amyloid beta level in cerebral spinal fluid at 10 mg/kg, sc after 3 to 10 hrs by DELFIA-based ELISA; assay type: functional, organism-based; design: dose 10 mg/kg; outline: as §2
[13] = system: Cavia porcellus; assay: Reduction of marginal zone of B cell populations in guinea pig at 7 mg/kg, sc administered 3 doses over 24 hrs measured after 3 hrs last post dose by FACS analysis; assay type: organism-based; design: dose 7 mg/kg, route subcutaneous; conditions: in vivo
Outline: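 Guinea pigs dosed sc at 7 mg/kg at 0, 12 and 24 h. Spleen marginal zone and whole-blood B cells counted by flow cytometry 3 h after the last dose.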

[14] = system: Cavia porcellus; assay: Antialzheimer activity in guinea pig assessed as reduction of total amyloid beta level in brain at 10 mg/kg, sc after 3 to 10 hrs by DELFIA-based ELISA; assay type: functional, organism-based; design: dose 10 mg/kg; outline: as §2
[15] = system: Cavia porcellus; assay: Antialzheimer activity in guinea pig assessed as reduction of total amyloid beta level in brain at 7 to 32 mg/kg, sc administered 3 doses over 24 hrs measured after 3 hrs last post dose by DELFIA-based ELISA; assay type: functional, organism-based; outline: as §1
[16] = system: Cavia porcellus; assay: Antialzheimer activity in guinea pig assessed as reduction of total amyloid beta level in cerebral spinal fluid at 10 mg/kg, sc after 24 hrs by DELFIA-based ELISA; assay type: functional, organism-based; design: dose 10 mg/kg; outline: as §3
[17] = Drug concentration in guinea pig brain at 3.2 mg/kg, sc; assay type: ADME, organism-based, Cavia porcellus; design: dose 3.2 mg/kg, route subcutaneous; conditions: in vivo; outline: as §4
[18] = Ratio of EC50 for gamma secretase-mediated notch processing in C57BL/6 mouse fetal thymic organ cultures to IC50 for APP by whole cell assay
[19] = system: Cavia porcellus; assay: Antialzheimer activity in guinea pig assessed as reduction of total amyloid beta level in plasma at 10 mg/kg, sc after 24 hrs by DELFIA-based ELISA; assay type: functional, organism-based; design: dose 10 mg/kg; outline: as §3
[20] = system: Cavia porcellus; assay: Antialzheimer activity in guinea pig assessed as reduction of total amyloid beta level in plasma at 3.2 mg/kg, sc after 3 hrs by DELFIA-based ELISA; assay type: functional; design: scale not given: the % may be the effect or the level left; conditions: route subcutaneous; outline: as §2
[21] = system: Cavia porcellus; assay: Antialzheimer activity in guinea pig assessed as reduction of total amyloid beta level in plasma at 10 mg/kg, sc after 3 to 10 hrs by DELFIA-based ELISA; assay type: functional, organism-based; design: dose 10 mg/kg; outline: as §2

Row | SMILES | efflux ratio [1] | IC50 [2] | IC50 [3] | EC50 [5] | ED50 [6] | also measured
1 | CCC[C@H](NC1CCc2cc(F)cc(F)c2C1)C(=O)Nc1cn(C(C)(C)CN2CCCC2)cn1 (mixture of isomers) | 1.5 | 5.4 nM | 4.1 nM |  |  | 
2 | CCC[C@H](NC1CCc2cc(F)ccc2C1)C(=O)Nc1cn(C(C)(C)CN2CCCC2)cn1 (mixture of isomers) | 1.8 | 19.5 nM | 19.3 nM |  |  | 
3 | CCC[C@H](N[C@H]1CCc2cc(F)cc(F)c2C1)C(=O)Nc1cn(C(C)(C)CN2CCOCC2)cn1 |  | 6.9 nM |  | 1090 nM | 2.9 mg/kg | Ratio [4]: 16.3
4 | CCC[C@H](NC(CC)CC)C(=O)Nc1cn(C(C)(C)CN2CCCC2)cn1 | 2.3 | 310 nM | 6120 nM |  |  | 
5 | CCC[C@H](N[C@H]1CCc2cc(F)cc(F)c2C1)C(=O)Nc1cn(C(C)(C)CNC(C)C)cn1 |  | 19.3 nM |  | 6100 nM | 41.2 mg/kg | Ratio [4]: 3.5
6 | CCC[C@H](NC(=O)Cc1cc(F)cc(F)c1)C(=O)Nc1cn(C(C)(C)CNCC(C)(C)C)cn1 | 8.4 |  |  |  |  | 
7 | CCC[C@H](NCc1cc(F)cc(F)c1)C(=O)Nc1cn(C(C)(C)CN2CCCC2)cn1 | 1.8 | 480 nM | 499 nM |  |  | 
8 | CCC[C@H](NC1CCc2cc(Cl)ccc2C1)C(=O)Nc1cn(C(C)(C)CN2CCCC2)cn1 (mixture of isomers) | 1.3 | 12.4 nM | 8.9 nM |  |  | 
9 | CCC[C@H](N[C@H]1CCc2cc(F)cc(F)c2C1)C(=O)Nc1cn(C(C)(C)CN(C)C)cn1 |  | 4.6 nM |  | 3010 nM | 16.1 mg/kg | 
10 | CCC[C@H](NCCc1cc(F)cc(F)c1)C(=O)Nc1cn(C(C)(C)CN2CCCC2)cn1 | 1.9 | 754 nM | 250 nM |  |  | 
11 | CCC[C@H](NC1CCc2ccccc2C1)C(=O)Nc1cn(C(C)(C)CN2CCCC2)cn1 (some centres undefined) | 2.2 | 53.9 nM | 85.7 nM |  |  | 
12 | CCC[C@H](NC1COc2ccccc2C1)C(=O)Nc1cn(C(C)(C)CN2CCCC2)cn1 (some centres undefined) | 2.9 | 155 nM | 93.3 nM |  |  | 
13 | CCC[C@H](NC1CCc2cccc(Cl)c2C1)C(=O)Nc1cn(C(C)(C)CN2CCCC2)cn1 (mixture of isomers) | 3.3 | 46.8 nM | 31 nM |  |  | 
14 | CCC[C@H](N[C@H]1CCc2cc(F)cc(F)c2C1)C(=O)Nc1cn(C(C)(C)CN2CCCC2)cn1 |  | 2.9 nM |  | 3260 nM | 9.9 mg/kg | Ratio [4]: 9.8; Activity [7]: Active; Activity [8]: 31%; Activity [9]: Active; Cp [10]: 100 ng/mL; Activity [11]: 33%; Activity [12]: Active; Activity [13]: Non-toxic; Activity [14]: Active; Activity [15]: Active; Activity [16]: inactive; Drug uptake [17]: 587 ng/mL; Ratio [18]: > 500; Activity [19]: inactive; Activity [20]: 30%; Activity [21]: Active
15 | CCC[C@H](N[C@H]1CCc2cc(F)cc(F)c2C1)C(=O)Nc1cn(C(C)(C)CN2CCCCC2)cn1 |  | 3.3 nM |  | 2560 nM | 4.1 mg/kg | Ratio [4]: 46.1
16 | CCC[C@H](NCCC(C)C)C(=O)Nc1cn(C(C)(C)CN2CCCC2)cn1 | 4.4 | 3100 nM | > 10000 nM |  |  | 
17 | CCC[C@H](NC1Cc2ccccc2C1)C(=O)Nc1cn(C(C)(C)CN2CCCC2)cn1 | 1.8 | 272 nM | 148 nM |  |  | 
18 | CCC[C@H](N[C@H]1CCc2cc(F)cc(F)c2C1)C(=O)Nc1cn(C(C)(C)CNCC(C)(C)C)cn1 [NIROGACESTAT] |  |  |  | 1830 nM | 2.3 mg/kg | 
19 | CCC[C@H](N[C@H]1CCc2cc(F)cc(F)c2C1)C(=O)Nc1cn(C(C)(C)CNCC(F)(F)F)cn1 |  | 4.9 nM |  | 5100 nM | 14.6 mg/kg | Ratio [4]: 37.7
